# Screens from PubChem BioAssay.
# PABP polyA inh: PABP-poly(A) binding inhibition; inhibition, % at 35 µM; PABP-poly(A) RNA binding, fluorescence polarization; P11940; 290,000 tested, 1% active;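 note: calls also rest on retests at 20 µM and on dose response follow-up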
# Target sequence (P11940 whole entry, looked up): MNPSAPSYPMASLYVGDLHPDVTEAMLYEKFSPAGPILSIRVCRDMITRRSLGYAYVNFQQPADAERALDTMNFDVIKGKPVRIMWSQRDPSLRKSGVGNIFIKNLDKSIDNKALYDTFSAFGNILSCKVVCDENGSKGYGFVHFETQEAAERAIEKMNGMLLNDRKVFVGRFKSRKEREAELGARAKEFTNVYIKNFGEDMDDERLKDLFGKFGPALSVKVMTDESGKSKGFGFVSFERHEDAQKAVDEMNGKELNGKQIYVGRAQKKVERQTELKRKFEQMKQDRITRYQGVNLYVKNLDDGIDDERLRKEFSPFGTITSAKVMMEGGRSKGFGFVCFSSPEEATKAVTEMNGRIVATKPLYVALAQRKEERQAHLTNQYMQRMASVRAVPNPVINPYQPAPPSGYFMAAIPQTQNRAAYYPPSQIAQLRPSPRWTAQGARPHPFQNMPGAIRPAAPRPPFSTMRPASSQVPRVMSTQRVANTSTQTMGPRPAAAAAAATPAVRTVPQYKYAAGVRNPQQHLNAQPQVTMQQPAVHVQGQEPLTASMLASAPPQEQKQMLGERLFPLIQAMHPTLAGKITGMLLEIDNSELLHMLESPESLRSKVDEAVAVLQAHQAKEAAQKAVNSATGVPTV
# NS3 helicase inh: blocks Hepatitis C virus NS3 helicase unwinding | NS3 helicase DNA unwinding, Cy5 molecular beacon fluorescence | 290,000 tested, 0.56% active | inhibition, % at 10.9 µM;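 active = inhibition above the mean of all tested compounds plus 3 SD, set per campaign, cut at about 35% in these data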;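 note: 0% = DMSO wells and 100% = thioflavine S control wells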
#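 System: NS3 helicase fragment of HCV / Schedule: 1 h at 25 °C / Control set: DMSO alone as 0% and 110 µM thioflavine S as 100% / Reagent: Cy5/quencher beacon DNA duplex and ATP to start / Technique: Cy5 fluorescence / Replication: singlicate / Evaluation: % inhibition of end-to-start signal ratio versus controls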
# PABP1 MLLE inh: inhibitors of microRNA-mediated deadenylation, human PABP1 MLLE binding. GST-MLLE / FITC-PAM2 fluorescence polarization. 360,000 tested, 0.36% active. inhibition, % at 20 µM; in the data active = inhibition above about 35%, passing the limit was not always enough;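 note: plate controls were DMSO wells with GST-MLLE for no effect and wells lacking GST-MLLE protein for full effect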
# eIF4H inh: inhibitors of RNA binding by human eIF4H; inhibition, % at 35 µM; 290,000 tested, 0.94% active; eIF4H fluorescence polarization binding assay; Q15056;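 note: calls also rest on retests at 20 µM and on dose response follow-up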
# HCV core dimer: HCV core protein dimerization inhibition; TR-FRET GST/Flag-core106 dimerization, 1536-well; inhibition, % at 5 µM; 300,000 tested, 0.33% active; AID 1899;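 active = inhibition above the mean of all tested compounds plus 3 SD, set per screening campaign, cut at about 45% in these data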
#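 Assay system: tagged HCV core106 pair (GST and Flag); medium: KF-containing HEPES buffer, pH 7.45, DTT, CHAPS, BSA; also added: Eu donor and XL665 acceptor anti-tag antibodies; dosing: 5 µM single dose; timing: compound-protein-antibody incubation 4 h at 22.5 °C; signal: TR-FRET 671 and 617 nm emission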
# DNA FID counter-1: displaces DNA intercalator in HCV helicase counter-screen; inhibition, % at 7.9 µM; 290,000 tested, 0.17% active; DNA fluorescent intercalator displacement, fluorescence; AID 1845; in the data active = inhibition above about 37%;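 note: 0% = vehicle and 100% = reference compound; higher means more ethidium bromide displaced from hairpin DNA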
# NS3 hel confirm: HCV NS3 helicase inhibition, confirmation assay; NS3 helicase DNA unwinding, Cy5 molecular beacon fluorescence; shares compounds with NS3 helicase inh; 1,600 tested, 31% active; inhibition, % at 10.9 µM;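 active = inhibition above the mean of all tested compounds plus 3 SD, cutoff set per campaign, cut at about 36% in these data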
# DNA FID counter-2: counter-screen for HCV NS3 helicase inhibitors: DNA intercalator displacement | shares compounds with NS3 helicase inh | DNA fluorescent intercalator displacement, fluorescence | inhibition, % at 7.9 µM | 1,600 tested, 4% active | AID 1945; in the data active = inhibition above about 37%;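 note: 0% = vehicle and 100% = reference compound; higher means more displacement of ethidium bromide from the DNA hairpin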
# FID counter DR: counter-screen for HCV NS3 helicase inhibitors: DNA intercalator displacement dose response. shares compounds with NS3 helicase inh. fluorescent intercalator displacement from DNA, fluorescence. IC50, µM. 120 tested, under 10 active
# * marks the source's active call; other numbers are inactive results; ? = inconclusive; / = not tested or not shown. The list is not random: actives were taken first. Their share in the collection is about 2%. Unless noted, the rule behind the calls is not given here.
SMILES,PABP polyA inh,NS3 helicase inh,PABP1 MLLE inh,eIF4H inh,HCV core dimer,DNA FID counter-1,NS3 hel confirm,DNA FID counter-2,others
O=[N+]([O-])c1ccc2cn(C3OC(CO)C(O)C3O)nc2c1 (centres undefined),/,/,0,/,/,/,/,/,
CCOc1ccc(N2C(=O)CC(N3CCN(c4ccc([N+](=O)[O-])cc4)CC3)C2=O)cc1 (centres undefined),-3,47*,-139,8,-5,-9,-11,-4,
COc1ccc(-n2nnnc2C(c2ccccc2OC(F)(F)F)N2CCN(C/C=C/c3ccccc3)CC2)cc1 (centres undefined),/,/,2,/,/,/,/,/,
Cc1cccn2c(=O)c3cc(C(=O)NC4CCCC4)c(=N)n(C4CCCCC4)c3nc12,-1,40*,12,-7,-16,0,-14,18,
Cc1cc2cc(C(c3nnnn3Cc3ccco3)N3CCc4ccccc4C3)c(=O)[nH]c2cc1C (centres undefined),85*,39*,1,63*,25,-16,64*,-3,FID counter DR=>79
O=C(Nc1ccc(C(=O)N2CCCC2)cc1)c1cc(F)c(F)cc1Cl,/,/,12,/,/,/,/,/,
C[C@H](CO)N1C[C@H](C)[C@@H](CN(C)C(=O)Nc2ccc3c(c2)OCO3)Oc2c(NC(=O)Cc3ccccc3)cccc2C1=O,/,/,4,/,/,/,/,/,
COc1ccc(-n2nc3c(N4CCC(C(=O)NCCc5ccccc5C)CC4)nnc(C)c3c2C)cc1,-3,-41,-9,-14,-3,8,/,/,
COc1ccc(CC(=O)Nc2cc(=O)n(C)c(=O)n2C)cc1,5,56*,7,3,2,-4,0,-2,
CCc1nc(SCC(=O)O)c(C#N)c2c1CCCC2,7,-3,13,5,1,-6,/,/,
Cc1ccc(C(=O)COc2ccc3c(C)cc(=O)oc3c2)cc1,5,-9,2,-6,8,-12,/,/,
COc1cccc(N2C(=O)C3CCCN3C2=S)c1 (centres undefined),2,-4,-8,-7,-1,-6,/,/,
C(=C\c1ccco1)/C1=NN(c2ccccc2)C(c2ccco2)C1 (centres undefined),-6,46*,-73,71*,37,-17,58*,8,
COc1ccc(C2=CC(c3ccco3)n3ncnc3N2)cc1 (centres undefined),-9,4,144,?,/,-12,/,/,
O=C(O)C(c1ccccc1)N1C(=O)/C(=C\c2ccc(-c3ccccc3Cl)o2)SC1=S (centres undefined),?,59*,-94,?,16,23,83*,57*,
COC(=O)c1ccc(-n2c(C)cc(/C=N/Nc3nc(C)cc(=O)[nH]3)c2C)cc1,-8,38*,-16,-1,7,-21,0,-26,
N#C/C(=C\c1ccc(OCc2ccc(C(=O)O)cc2)cc1)C(=O)NCc1ccccc1,5,39*,-10,14,23,-29,70*,-27,FID counter DR=>79
CCOC(=O)C1CCN(C(=O)Nc2ccc3c(c2)nc(C)n3C)CC1,-8,-6,-8,3,6,0,/,/,
CC(/C=C1\SC(=S)N(CCCC(=O)Nc2ccc(C(=O)O)c(O)c2)C1=O)=C\c1ccccc1,-9,73*,/,15,20,39*,73*,69*,
Cc1cc(C)cc(NC(=O)COC(=O)c2cc(=O)[nH]c(=O)[nH]2)c1,-2,14,9,-6,1,-2,/,/,
Cn1c(SCC(=O)Nc2sccc2C#N)nnc1C1CC1,/,/,0,/,/,/,/,/,
Cc1cc(-c2csc(NC(=O)c3cc4ccccc4o3)n2)c(C)n1C,12*,50*,-19,98*,74*,-13,25,16,
Cn1c(SCC(=O)c2ccc(-c3ccccc3)cc2)nnc1-c1ccco1,1,68*,2,58,-16,-27,5,-27,
CC(C)Oc1ccc(C2C(C#N)=C(N)Oc3c2oc(CO)cc3=O)cc1 (centres undefined),-8,4,3,43,6,-7,/,/,
CCN1CCN(S(=O)(=O)c2ccc(Cl)c(C(=O)Oc3ccc(CC(=O)OC)cc3)c2)CC1,/,/,-16,/,/,/,/,/,
SMILES,PABP polyA inh,NS3 helicase inh,PABP1 MLLE inh,eIF4H inh,HCV core dimer,DNA FID counter-1,NS3 hel confirm,DNA FID counter-2,others
COc1cccc(C2c3[nH]c4ccccc4c3C[C@H]3C(=O)N(CCCOC(C)C)CC(=O)N23)c1 (some centres undefined),16,85*,4,2,0,-30,-9,-28,
Cc1ccc(C)n1Cc1ccc(C(=O)O)cc1,88*,38*,16,93*,-47,-26,80*,-1,
CC(C)OCCCN1CC(=O)N2C(c3ccccc3)c3[nH]c4ccccc4c3C[C@H]2C1=O (some centres undefined),2,4,8,-3,-8,-46,/,/,
Cc1ccc(SCC(=O)OCC(=O)NCCC2=CCCCC2)cc1,/,/,0,/,-4,/,/,/,
CCN1C(=O)[C@H]2[C@@H](c3ccc(-c4ccccc4)cc3)N3CCC[C@@]3(C(=O)OC)[C@H]2C1=O,/,/,-15,/,3,/,/,/,
CN(C)/C=C1\C(=O)N(c2ccc([N+](=O)[O-])cc2)N=C1c1ccccc1,-3,40*,2,-9,9,-11,53*,10,
O=C(NC12CC3CC(CC(C3)C1)C2)c1cccnc1Cl,2,-10,-3,-2,5,-2,/,/,
Cc1sc2ncnc(N3CCC(C(=O)N(C)CC(=O)Nc4ccc(Cl)c(C(F)(F)F)c4)CC3)c2c1C,/,/,6,/,-7,/,/,/,
C#CCSC1=C(C#N)C(c2cccs2)C(C(=O)OCC)=C(C)N1 (centres undefined),16*,46*,8,63*,31,-19,-6,-6,
COc1ccc(S(=O)(=O)N2CCN(Cc3ccccc3)CC2)cc1OC,-2,97*,4,-15,/,-21,-13,-8,
Cc1cc(/C=C2\SC(=S)NC2=O)c(C)n1C1CC1,37,76*,-56,33,-6,-10,36*,28,
Cc1cc(/C=C2\C(=N)N3N=C(C(C)C)SC3=NC2=O)c(C)n1-c1ccccc1,-15,51*,12,36,14,-5,-1,2,
O=c1[nH]c2cnn(-c3ccccc3)c2c(=O)n1O,/,/,3,/,/,/,/,/,
CCOC(=O)c1sc2nc3c(SCCC(=O)O)cc(C(=O)c4cc(OC)ccc4O)cn3c(=O)c2c1C,-2,40*,-81,81,/,-14,83*,14,FID counter DR=>79
O=C1C=C(NCc2ccc(Cl)cc2)CC(c2ccco2)C1 (centres undefined),/,18,-5,/,18,-9,/,/,
O=c1cc(CSc2ccc(Cl)cc2)[nH]c2[nH]n(-c3ccccc3)c(=O)c12,23,40*,23,28,-7,-16,53*,-5,FID counter DR=>79
